In ChEMBL document CHEMBL4196224, “Novel Hypoxia-Inducible Factor 1α (HIF-1α) Inhibitors for Angiogenesis-Related Ocular Diseases: Discovery of a Novel Scaffold via Ring-Truncation Strategy” (J Med Chem, 2018):
Activity calls are given as the source filed them.

Legend:
Mus musculus [1] = experiment: Suppression of hypoxia-mediated retinal neovascularization in mouse model of oxygen-induced retinopathy assessed as reduction in retinal neovascular tufts at 100 nM dosed via intravitreal route; format: functional, organism-based
How it was run: (§1)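 Newborn mice held in 75% ± 0.5% O2 from P7 to P12. Intravitreal injection of compound or PBS at P14 (n = 6). Retinas whole-mounted at P17 and stained with isolectin B4-594. Neovascular tuft area per retina measured by image analysis; mean ± SEM.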

[2] = biological target: T1, Hypoxia-inducible factor 1-alpha (Homo sapiens, UniProt Q16665); experiment: Inhibition of HIF-1alpha in human HRE-A549 cells pre-incubated for 1 hr before exposure to hypoxia for 24 hrs by HRE-luciferase reporter gene assay; format: cell-based
How it was run: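 A549 cells stably carrying an HRE-luciferase reporter (G418 600 μg/mL selection), kept in DMEM/10% FBS and grown to 80-90% confluence. Serum withdrawn overnight, compound added 1 h before 24 h hypoxia (1% O2, 5% CO2, 94% N2, 37 °C). Luciferase read by luminometer. IC50 is the mean of three independent experiments with standard error.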
Target sequence in this assay (Q16665 whole entry): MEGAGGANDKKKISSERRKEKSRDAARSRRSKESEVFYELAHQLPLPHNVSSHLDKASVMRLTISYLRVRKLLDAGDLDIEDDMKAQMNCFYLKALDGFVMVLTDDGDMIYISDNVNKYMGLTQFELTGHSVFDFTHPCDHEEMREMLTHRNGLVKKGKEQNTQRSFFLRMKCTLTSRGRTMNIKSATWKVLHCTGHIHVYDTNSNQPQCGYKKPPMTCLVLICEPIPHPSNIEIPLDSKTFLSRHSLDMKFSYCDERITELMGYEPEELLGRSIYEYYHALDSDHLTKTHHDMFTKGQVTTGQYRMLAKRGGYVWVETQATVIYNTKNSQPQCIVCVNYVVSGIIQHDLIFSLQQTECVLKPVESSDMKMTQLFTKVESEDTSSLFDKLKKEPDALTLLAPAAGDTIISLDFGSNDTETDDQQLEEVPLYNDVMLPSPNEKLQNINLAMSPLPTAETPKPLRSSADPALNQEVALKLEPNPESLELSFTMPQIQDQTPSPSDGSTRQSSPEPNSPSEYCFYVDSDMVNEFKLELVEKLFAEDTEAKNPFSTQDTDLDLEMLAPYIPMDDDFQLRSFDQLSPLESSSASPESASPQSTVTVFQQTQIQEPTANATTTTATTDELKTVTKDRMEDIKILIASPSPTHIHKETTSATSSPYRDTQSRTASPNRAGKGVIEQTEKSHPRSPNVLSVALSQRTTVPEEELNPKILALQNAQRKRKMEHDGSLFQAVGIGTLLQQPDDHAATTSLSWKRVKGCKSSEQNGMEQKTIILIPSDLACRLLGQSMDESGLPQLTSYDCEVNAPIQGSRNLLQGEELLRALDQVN

[3] = Aqueous solubility of the compound in DPBS incubated for 24 hrs by LC/MS/MS method relative to SH-1242; format: physicochemical; settings: buffer
HUVEC [4] = experiment: Antiangiogenic activity in HUVEC exposed to human HeLa cells derived conditioned media assessed as inhibition of hypoxia-induced [3H]-thymidine incorporation at 100 nM incubated for 24 hrs by liquid scintillation counting assay; format: functional, cell-based
How it was run: (§2)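 Conditioned medium from RPE or HeLa cells grown in M199 with 1% FBS under hypoxia ± compound, passed through a 3 kDa cut-off filter. Proliferation: 5 x 10^3 endothelial cells on gelatin, 24 h, then CM 24 h; [3H]-thymidine incorporation, DNA solubilized in 0.2 N NaOH/0.1% SDS, scintillation counting. Migration: 1 x 10^5 cells in Transwell upper well over CM, 4 h, H&E stain, migrated cells counted. Tube formation: 2 x 10^5 cells on Matrigel in CM, 20 h, tube length measured in 5 random fields (x100).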

HUVEC [5] = experiment: Antiangiogenic activity in HUVEC exposed to human HeLa cells derived conditioned media assessed as inhibition of hypoxia-induced cell migration at 100 nM incubated for 4 hrs by H and E staining based inverted phase contrast microscopy; format: functional; how it was run: as §2
HUVEC [6] = experiment: Antiangiogenic activity in HUVEC exposed to human HeLa cells derived conditioned media assessed as inhibition of hypoxia-induced cell tube formation at 100 nM incubated for 20 hrs; format: functional, cell-based; how it was run: as §2
[7] = biological target: T1, Hypoxia-inducible factor 1-alpha; experiment: Inhibition of HIF-1alpha in human A549 cell lysates assessed as reduction in Hsp90 and HIF-1alpha interaction at 1.25 uM in presence of ATP for 30 mins at 37 degC by immunoprecipitation and immunoblotting assay
How it was run: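 Lysate from A549 cells exposed to 100 μM CoCl2 for 5 h, incubated with compound ± 20 mM ATP for 30 min at 37 °C. HIF-1α immunoprecipitated overnight at 4 °C, then protein G-agarose 2 h at 4 °C. Complex boiled in Laemmli buffer, run on 6% SDS-PAGE, blotted for HSP90.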
Target sequence in this assay (Q16665 whole entry, looked up): as the sequence (Q16665 whole entry) above

Homo sapiens [8] = species: Homo sapiens; experiment: Antiangiogenic activity in HRMEC exposed to human RPE cells derived conditioned media assessed as inhibition of hypoxia-induced [3H]-thymidine incorporation at 100 nM incubated for 24 hrs by liquid scintillation counting assay; format: functional; how it was run: as §2
Homo sapiens [9] = species: Homo sapiens; experiment: Antiangiogenic activity in HRMEC exposed to human RPE cells derived conditioned media assessed as inhibition of hypoxia-induced cell migration at 100 nM incubated for 4 hrs by H and E staining based inverted phase contrast microscopy; format: functional; how it was run: as §2
Homo sapiens [10] = species: Homo sapiens; experiment: Antiangiogenic activity in HRMEC exposed to human RPE cells derived conditioned media assessed as inhibition of hypoxia-induced tube formation at 100 nM incubated for 20 hrs; format: functional; how it was run: as §2
Mus musculus [11] = experiment: Suppression of hypoxia-mediated retinal neovascularization in mouse model of oxygen-induced retinopathy assessed as reduction in retinal neovascular tufts at 100 nM dosed via intravitreal route relative to SH-1242; format: functional, organism-based; how it was run: as §1
[12] = biological target: T1, Hypoxia-inducible factor 1-alpha; experiment: Induction of HIF-1alpha destabilization in human HCT116 cells under hypoxic conditions at 100 nM by Western blot method
Target sequence in this assay (Q16665 whole entry, looked up): as the sequence (Q16665 whole entry) above

[13] = biological target: T1, Hypoxia-inducible factor 1-alpha; experiment: Induction of HIF-1alpha destabilization in human HCT116 cells under hypoxic conditions assessed as reduction in hypoxia-induced VEGFA mRNA expression at 100 nM
Target sequence in this assay (Q16665 whole entry, looked up): as the sequence (Q16665 whole entry) above

[14] = biological target: T1, Hypoxia-inducible factor 1-alpha; experiment: Induction of HIF-1alpha destabilization in human HCT116 cells under hypoxic conditions assessed as reduction in hypoxia-induced VEGF production at 100 nM by ELISA
Target sequence in this assay (Q16665 whole entry, looked up): as the sequence (Q16665 whole entry) above

Mus musculus [15] = experiment: Suppression of hypoxia-mediated retinal neovascularization in mouse model of oxygen-induced retinopathy assessed as reduction in retinal neovascular tufts at 1 uM dosed via intravitreal route; format: functional, organism-based; how it was run: as §1

Structure (SMILES) | IC50 [2] | further results
COc1ccc([C@H](C)C(=O)c2ccc(NCc3ccc(C#N)cc3)cc2OC)cc1OC | – | Activity (Mus musculus [1]): Active
COc1ccc(C(=O)C(C)c2ccc(OC)c(OC)c2)c(OC)c1 (racemic) | > 15000 nM | –
COc1ccc(C(C)C(=O)c2ccc(NCc3ccc(C#N)cc3)cc2OC)cc1OC (racemic) | – | fold change (FC) [3]: 17; Activity (HUVEC [4]): Active; Activity (HUVEC [5]): Active; Activity (HUVEC [6]): Active; inhibition [7]: Active; Activity (Homo sapiens [8]): Active; Activity (Homo sapiens [9]): Active; Activity (Homo sapiens [10]): Active; Activity (Mus musculus [11]): Active; Activity [12]: Active; Activity [13]: Active; Activity [14]: Active
COc1c(C(=O)Cc2ccc(F)cc2)ccc2c1C=CC(C)(C)O2 | 1020 nM | –
COc1c(C(=O)Cc2ccccc2O)ccc2c1C=CC(C)(C)O2 | 940 nM | –
COc1c(C(=O)Cc2ccc(F)c(F)c2)ccc2c1C=CC(C)(C)O2 | 1270 nM | –
COc1ccc(C(C)C(=O)c2ccc(N3CCCC3)cc2)cc1OC (racemic) | 2610 nM | –
COc1c(C(=O)Cc2ccc(Cl)c(Cl)c2)ccc2c1C=CC(C)(C)O2 | 2880 nM | –
COc1c(C(=O)Cc2ccccc2F)ccc2c1C=CC(C)(C)O2 | 100 nM | –
COc1c(C(=O)Cc2cccc(O)c2)ccc2c1C=CC(C)(C)O2 | 1440 nM | –
COc1ccc(C(C)C(=O)c2ccc(N(C)C)cc2OC)cc1OC (racemic) | > 15000 nM | –
COc1c(C(=O)Cc2ccccc2)ccc2c1C=CC(C)(C)O2 | 880 nM | –
COc1c(C(=O)Cc2ccc3c(c2)OCCO3)ccc2c1C=CC(C)(C)O2 | 1330 nM | –
COc1ccc(C(C)C(=O)c2ccc(O)cc2OC)cc1OC (racemic) | > 15000 nM | –
COc1c(C(=O)Cc2cccc(F)c2)ccc2c1C=CC(C)(C)O2 | 360 nM | –
COc1ccc(CC(=O)c2ccc3c(c2OC)C=CC(C)(C)O3)cc1 | 6210 nM | –
COc1ccc([C@@H](C)C(=O)c2ccc(NCc3ccc(C#N)cc3)cc2OC)cc1OC | – | Activity (Mus musculus [1]): Active
COc1c(C(=O)Cc2ccc(O)cc2)ccc2c1C=CC(C)(C)O2 | 790 nM | –
COc1ccc(N(Cc2ccccc2)C(=O)c2ccc3c(c2OC)C=CC(C)(C)O3)cc1OC | 10800 nM | –
COc1c(C(=O)Cc2ccc3c(c2)OCO3)ccc2c1C=CC(C)(C)O2 | 3410 nM | –
COc1ccccc1CC(=O)c1ccc2c(c1OC)C=CC(C)(C)O2 | 3210 nM | –
COc1cccc(CC(=O)c2ccc3c(c2OC)C=CC(C)(C)O3)c1 | 820 nM | –
COc1ccc(C(C)C(=O)c2ccc(N3CCCCC3)cc2OC)cc1OC (racemic) | – | fold change (FC) [3]: 93; Activity (HUVEC [4]): Active; Activity (HUVEC [5]): Active; Activity (HUVEC [6]): Active; Activity (Mus musculus [1]): Active; Activity (Mus musculus [15]): Active

Now from value to compound, other results behind:

IC50 [2] | Structure (SMILES) | further results
2150 nM | COc1ccc(CC(=O)c2ccc3c(c2OC)C=CC(C)(C)O3)cc1OC | Activity (Mus musculus [1]): Active; Activity (Mus musculus [15]): Active
1360 nM | COc1ccc(C(C)C(=O)c2ccc3c(c2OC)C=CC(C)(C)O3)cc1OC (racemic) | –
8880 nM | COc1ccc(CC(O)c2ccc3c(c2OC)C=CC(C)(C)O3)cc1OC (stereo unspecified) | –
5250 nM | CCN(C(=O)c1ccc2c(c1OC)C=CC(C)(C)O2)c1ccc(OC)c(OC)c1 | –
8450 nM | C=CCC(C(=O)c1ccc2c(c1OC)C=CC(C)(C)O2)c1ccc(OC)c(OC)c1 (stereo unspecified) | –
3040 nM | COc1ccc(CC(OC(C)=O)c2ccc3c(c2OC)C=CC(C)(C)O3)cc1OC (stereo unspecified) | –
3150 nM | COc1ccc(N(C)C(=O)c2ccc3c(c2OC)C=CC(C)(C)O3)cc1OC | –
12000 nM | COc1ccc(C(Cc2ccccc2)C(=O)c2ccc3c(c2OC)C=CC(C)(C)O3)cc1OC (stereo unspecified) | –
6350 nM | COc1ccc(C(F)C(=O)c2ccc3c(c2OC)C=CC(C)(C)O3)cc1OC (stereo unspecified) | –
2040 nM | COc1ccc(NC(=O)c2ccc3c(c2OC)C=CC(C)(C)O3)cc1OC | –
